What was measured:
Format in all cases: functional, cell-based
[1] = target: T1, Sphingosine 1-phosphate receptor 3 (Homo sapiens, UniProt Q99500); assay: Antagonist activity against human S1P3 receptor assessed as inhibition of S1P-induced intracellular calcium mobilization in CHO-K1 cells
Outline: (§1)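 CHO-K1 cells stably transfected with the S1P1, S1P2 or S1P3 receptor, grown in Ham's F12K with G418 (200 µg/mL). Cells plated at 20 000/well in Ham's medium with 1% FBS for 24 h at 37 °C, washed, then held in Ham's medium for a further 24 h. Cells are washed with HBSS containing sulfinpyrazone (0.25 mmol/L) and loaded with Fura-2.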

[2] = target: Sphingosine 1-phosphate receptor 2 (Homo sapiens) (UniProt O95136); assay: Antagonist activity against human S1P2 receptor assessed as inhibition of S1P-induced intracellular calcium mobilization in CHO-K1 cells at 10 uM; outline: as §1
[3] = target: T2, Sphingosine 1-phosphate receptor 1 (Homo sapiens, UniProt P21453); assay: Activity at human S1P1 receptor assessed as inhibition of S1P-induced intracellular calcium mobilization in CHO-K1 cells at 10 uM; outline: as §1
[4] = target: T1, Sphingosine 1-phosphate receptor 3; assay: Antagonist activity against human S1P3 receptor assessed as inhibition of S1P-induced intracellular calcium mobilization in CHO-K1 cells at 10 uM; outline: as §1
[5] = target: T2, Sphingosine 1-phosphate receptor 1; assay: Antagonist activity against human S1P1 receptor assessed as inhibition of S1P-induced intracellular calcium mobilization in CHO-K1 cells; outline: as §1

T2 sequence (P21453 whole entry): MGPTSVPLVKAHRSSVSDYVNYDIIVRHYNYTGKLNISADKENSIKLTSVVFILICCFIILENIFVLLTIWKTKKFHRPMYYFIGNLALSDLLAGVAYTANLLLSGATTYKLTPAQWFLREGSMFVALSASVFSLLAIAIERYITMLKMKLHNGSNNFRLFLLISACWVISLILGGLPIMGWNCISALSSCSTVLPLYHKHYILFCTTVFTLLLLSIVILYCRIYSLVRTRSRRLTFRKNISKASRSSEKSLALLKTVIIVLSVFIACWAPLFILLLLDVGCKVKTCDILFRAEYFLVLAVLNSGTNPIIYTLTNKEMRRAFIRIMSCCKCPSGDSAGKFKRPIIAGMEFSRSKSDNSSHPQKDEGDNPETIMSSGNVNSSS
Chain of Sphingosine 1-phosphate receptor 2 (Homo sapiens) (O95136 whole entry): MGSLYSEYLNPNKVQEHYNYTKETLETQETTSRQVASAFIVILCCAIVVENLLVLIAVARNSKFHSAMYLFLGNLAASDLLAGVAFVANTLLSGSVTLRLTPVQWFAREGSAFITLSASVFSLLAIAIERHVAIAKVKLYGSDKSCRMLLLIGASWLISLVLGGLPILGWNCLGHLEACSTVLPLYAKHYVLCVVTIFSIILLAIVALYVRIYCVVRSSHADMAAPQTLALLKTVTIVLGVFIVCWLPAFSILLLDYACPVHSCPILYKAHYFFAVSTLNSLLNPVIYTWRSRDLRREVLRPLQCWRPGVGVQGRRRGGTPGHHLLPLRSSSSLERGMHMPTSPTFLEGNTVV
T1 sequence (Q99500 whole entry): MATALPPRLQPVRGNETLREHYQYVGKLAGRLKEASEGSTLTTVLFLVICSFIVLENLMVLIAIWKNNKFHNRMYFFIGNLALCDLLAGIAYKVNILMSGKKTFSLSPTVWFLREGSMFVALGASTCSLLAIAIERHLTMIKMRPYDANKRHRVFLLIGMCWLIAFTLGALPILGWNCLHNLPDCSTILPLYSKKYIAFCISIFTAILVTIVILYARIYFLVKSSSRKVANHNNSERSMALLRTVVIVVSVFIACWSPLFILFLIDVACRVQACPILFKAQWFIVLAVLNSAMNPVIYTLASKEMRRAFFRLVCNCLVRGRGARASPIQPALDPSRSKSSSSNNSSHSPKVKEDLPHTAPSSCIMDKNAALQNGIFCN

Row | Structure (SMILES) | IC50 [1] | inhibition [2] | inhibition [3] | other results
1 | CCCCCCCCCCCCCCCCOc1ccc(S(=O)(=O)O)cc1C(=O)O | 8.75 µM | – | – | –
2 | CCCCOc1ccc(/C(=N/NS(=O)(=O)c2cc(C(=O)O)cc(C(=O)O)c2)c2ccccc2)cc1OC | – | 6.2% | 24.2% | inhibition [4]: 6.7%
3 | CCCCCCCc1ccc(C2N[C@H](C(=O)O)CS2)cc1 (some centres not stated) | 13 µM | – | – | –
4 | CCCCCCCCCCCCCC1N[C@H](C(=O)O)CS1 (some centres not stated) | – | – | – | inhibition [4]: < 10%
5 | CCCCCCCc1cccc(C2N[C@H](C(=O)O)CS2)c1 (some centres not stated) | 9.7 µM | – | – | –
6 | CCCCCCCCCCCC1N[C@H](C(=O)O)CS1 (some centres not stated) | 11.6 µM | – | – | –
7 | CCCCCCCCCCCCCCCCCC(=O)Nc1ccc(C(=O)CC(=O)Cc2cc(C(=O)O)ccc2Oc2cc(C(=O)O)cc(C(=O)O)c2)cc1 | 3.59 µM | – | – | –
8 | CCCCCCCCCCC1N[C@H](C(=O)O)CS1 (some centres not stated) | 15.7 µM | – | – | –
9 | CCCCCCCCCc1cccc(C2N[C@H](C(=O)O)CS2)c1 (some centres not stated) | > 20 µM | – | – | –
10 | CCCCCCCCCCCCCCCCCNc1ccc(C(=O)CC(=O)Cc2cc(C(=O)O)ccc2Oc2cc(C(=O)O)cc(C(=O)O)c2)cc1 | 4.6 µM | – | – | –
11 | COc1ccc(C2N[C@H](C(=O)O)CS2)cc1COc1c(C)cc(Cl)cc1C(C)C (some centres not stated) | > 20 µM | – | – | –

More lines, main results first:

Row | IC50 [1] | inhibition [2] | inhibition [3] | Structure (SMILES) | other results
12 | 9.74 µM | 20.5% | 17.2% | CCCCCCCCCCCCCCCCOc1ccc(/C(=N/NS(=O)(=O)c2cc(C(=O)O)cc(C(=O)O)c2)c2ccccc2)cc1 | –
13 | – | -8.7% | 1% | CCCCCCCCCCCCCCCCOc1ccc(/C(=N\NS(=O)(=O)c2cccc(C(=O)O)c2)c2ccccc2)cc1OC | inhibition [4]: 8.3%
14 | 3.57 µM | 9.5% | – | CCCCCCCCCCCCCCCCOc1ccc(/C(=N\NS(=O)(=O)c2cc(C(=O)O)cc(C(=O)O)c2)c2ccccc2)cc1OC | IC50 [5]: 4.28 µM
15 | – | -0.1% | 34.8% | CCCCCCCCCCCCCCCCOc1ccc(/C(=N/NS(=O)(=O)c2cccc(C(=O)O)c2)c2ccccc2)cc1OC | HI [4]: 34.4%
16 | 13.2 µM | 14% | 32.9% | CCCCCCCCOc1ccc(/C(=N\NS(=O)(=O)c2cc(C(=O)O)cc(C(=O)O)c2)c2ccccc2)cc1OC | –
17 | 2.96 µM | 40.9% | – | CCCCCCCCCCCCCCCCOc1ccc(/C(=N/NS(=O)(=O)c2cc(C(=O)O)cc(C(=O)O)c2)c2ccccc2)cc1OC | IC50 [5]: 6.64 µM
18 | 3.44 µM | 35.9% | – | CCCCCCCCCCCCCCCCOc1ccc(/C(=N/NS(=O)(=O)c2cc(C(=O)O)cc(C(=O)O)c2)N2CCCCC2)cc1OC | IC50 [5]: 6.18 µM
19 | 11.4 µM | -4.6% | 12.7% | CCCCCCCCOc1ccc(/C(=N/NS(=O)(=O)c2cc(C(=O)O)cc(C(=O)O)c2)c2ccccc2)cc1OC | –

Source: ChEMBL document CHEMBL1141397, “Pharmacophore-based design of sphingosine 1-phosphate-3 receptor antagonists that include a 3,4-dialkoxybenzophenone scaffold” (J Med Chem, 2007)
